The source made the active and inactive calls.
Tests used:
[1] = molecular target: Serine/threonine-protein kinase B-raf (Homo sapiens) (UniProt P15056); assay: Inhibition of recombinant human BRAF (416 to end residues) at 10 uM using myelin basic protein as substrate measured after 40 mins in presence of [gamma33P]ATP by scintillation counting method
[2] = molecular target: Protein kinase C beta type (Homo sapiens) (UniProt P05771); assay: Inhibition of recombinant human PKCbeta2 (2 to end residues) at 10 uM using histone H1 as substrate measured after 40 mins in presence of [gamma33P]ATP by scintillation counting method
[3] = system: Hepatocyte growth factor receptor (Homo sapiens), P08581 [D1228H]; assay: Inhibition of recombinant human MET A1209G/V1290L/D1246H mutant (974 to end residues) at 10 uM using KKKGQEEEYVFIE as substrate measured after 40 mins in presence of [gamma33P]ATP by scintillation counting method
[4] = molecular target: Serine/threonine-protein kinase tousled-like 1 (Homo sapiens) (UniProt Q9UKI8); assay: Inhibition of recombinant full-length human TLK1 at 10 uM using casein as substrate measured after 40 mins in presence of [gamma33P]ATP by scintillation counting method
[5] = molecular target: Serine/threonine-protein kinase VRK2 (Homo sapiens) (UniProt Q86Y07); assay: Inhibition of human VRK2 (1 to 336 residues) using casein as substrate measured after 40 mins in presence of [gamma33P]ATP by scintillation counting method
[6] = molecular target: Ribosomal protein S6 kinase alpha-5 (Homo sapiens) (UniProt O75582); assay: Inhibition of recombinant human MSK1 (2 to end residues) at 10 uM using GRPRTSSFAEGKK as substrate measured after 40 mins in presence of [gamma33P]ATP by scintillation counting method
[7] = molecular target: Tyrosine-protein kinase Lck (Homo sapiens) (UniProt P06239); assay: Inhibition of recombinant full-length human activated Lck at 10 uM using KVEKIGEGTYGVVYK as substrate measured after 40 mins in presence of [gamma33P]ATP by scintillation counting method
[8] = system: Proto-oncogene tyrosine-protein kinase Src (Homo sapiens), P12931 [T341M]; assay: Inhibition of recombinant full-length human Src T341M mutant at 10 uM using GGEEEEYFELVKKKK as substrate measured after 40 mins in presence of [gamma33P]ATP by scintillation counting method
Mus musculus = species: Mus musculus; assay: Inhibition of recombinant full-length mouse PI3K p110alpha/p85alpha at 10 uM using phosphatidylinositol-4, 5-bisphosphate as substrate measured after 40 mins by HTRF assay
[9] = molecular target: Leukocyte tyrosine kinase receptor (Homo sapiens) (UniProt P29376); assay: Inhibition of recombinant human LTK (450 to end residues) at 10 uM using GEEPLYWSFPAKKK as substrate measured after 40 mins in presence of [gamma33P]ATP by scintillation counting method
[10] = system: Receptor tyrosine-protein kinase erbB-2 (Homo sapiens), P04626 [G778D]; assay: Inhibition of recombinant human ErbB2 G778D mutant (676 to end residues) at 10 uM using poly (Glu, Tyr) 4:1 as substrate measured after 40 mins in presence of [gamma33P]ATP by scintillation counting method
[11] = molecular target: Activin receptor type-1 (Homo sapiens) (UniProt Q04771); assay: Inhibition of recombinant human ALK2 (142 to end residues) at 10 uM using casein as substrate measured after 40 mins in presence of [gamma33P]ATP by scintillation counting method
[12] = molecular target: Ephrin type-A receptor 2 (Homo sapiens) (UniProt P29317); assay: Inhibition of recombinant human EphA2 (596 to 900 residues) at 10 uM using poly(Glu, Tyr) 4:1 as substrate measured after 40 mins in presence of [gamma33P]ATP by scintillation counting method
[13] = molecular target: Serine/threonine-protein kinase WNK3 (Homo sapiens) (UniProt Q9BYP7); assay: Inhibition of human WNK3 (1 to 434 residues) using myelin basic protein as substrate measured after 40 mins in presence of [gamma33P]ATP by scintillation counting method
[14] = molecular target: Wee1-like protein kinase (Homo sapiens) (UniProt P30291); assay: Inhibition of human Wee1 (214 to end residues) using LSNLYHQGKFLQTFCGSPLYRRR as substrate measured after 40 mins in presence of [gamma33P]ATP by scintillation counting method
[15] = molecular target: Ephrin type-A receptor 1 (Homo sapiens) (UniProt P21709); assay: Inhibition of recombinant human EphA1 (568 to end residues) at 10 uM using KKKSPGEYVNIEF as substrate measured after 40 mins in presence of [gamma33P]ATP by scintillation counting method
[16] = molecular target: Dual specificity mitogen-activated protein kinase kinase 4 (Homo sapiens) (UniProt P45985); assay: Inhibition of recombinant human MKK4 (34 to end residues) at 10 uM using unactive JNK1a1 as substrate measured after 40 mins in presence of [gamma33P]ATP by scintillation counting method
[17] = molecular target: Death-associated protein kinase 2 (Homo sapiens) (UniProt Q9UIK4); assay: Inhibition of recombinant full-length human DAPK2 at 10 uM using calmodulin as substrate measured after 40 mins in presence of [gamma33P]ATP by scintillation counting method
[18] = molecular target: CDC7/Cyclin B1 (Homo sapiens) (UniProt P14635+O00311); assay: Inhibition of recombinant full-length human CDC7/cyclinB1 at 10 uM using Histone H1 as substrate measured after 120 mins in presence of [gamma33P]ATP by scintillation counting method; assay type: protein-complex assay
[19] = molecular target: Serine/threonine-protein kinase pim-2 (Homo sapiens) (UniProt Q9P1W9); assay: Inhibition of recombinant human Pim2 (2 to end residues) at 10 uM using RSRHSSYPAGT as substrate measured after 40 mins in presence of [gamma33P]ATP by scintillation counting method
[20] = system: Dual specificity protein kinase TTK (Homo sapiens), P33981 [S389A]; assay: Inhibition of recombinant full-length human TTK S389A mutant at 10 uM using MBP as substrate measured after 40 mins in presence of [gamma33P]ATP by scintillation counting method
[21] = molecular target: Serine/threonine-protein kinase NIM1 (Homo sapiens) (UniProt Q8IY84); assay: Inhibition of recombinant full-length human NIM1 at 10 uM using KKKVSRSGLYRSPSMPENLNRPR as substrate measured after 40 mins in presence of [gamma33P]ATP by scintillation counting method
[22] = molecular target: SWI/SNF-related matrix-associated actin-dependent regulator of chromatin subfamily A member 2 (Homo sapiens) (UniProt P51531); assay: Binding affinity to human partial length SMARCA2 (S1377 to Q1486 residues) expressed in bacterial expression system at 1 uM by BROMOscan assay
Method in brief: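 BROMOscan bromodomain cross-screen run by an outside service, compound at 1 µM against 32 recombinant bromodomains. Binding given as percent of control.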

[23] = molecular target: Serine-protein kinase ATM (Homo sapiens) (UniProt Q13315); assay: Inhibition of recombinant full-length human ATM at 10 uM using GST-cMyc-p53 as substrate measured after 40 mins by ELISA

Sequence of Serine/threonine-protein kinase VRK2 (Homo sapiens) (Q86Y07 whole entry, the tested form may be a part): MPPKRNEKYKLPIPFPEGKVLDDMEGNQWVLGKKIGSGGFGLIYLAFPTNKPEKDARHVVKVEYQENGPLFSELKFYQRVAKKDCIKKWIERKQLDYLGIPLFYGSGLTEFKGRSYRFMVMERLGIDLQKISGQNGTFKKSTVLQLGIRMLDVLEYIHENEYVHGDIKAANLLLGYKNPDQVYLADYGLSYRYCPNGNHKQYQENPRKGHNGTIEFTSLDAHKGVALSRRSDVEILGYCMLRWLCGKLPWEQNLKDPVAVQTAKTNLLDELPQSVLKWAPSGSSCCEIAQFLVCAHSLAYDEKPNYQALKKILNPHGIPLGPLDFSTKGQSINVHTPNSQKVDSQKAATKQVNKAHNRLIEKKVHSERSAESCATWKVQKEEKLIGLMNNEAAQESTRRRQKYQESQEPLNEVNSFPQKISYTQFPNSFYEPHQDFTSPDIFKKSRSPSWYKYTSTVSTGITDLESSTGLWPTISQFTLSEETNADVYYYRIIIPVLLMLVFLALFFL
Sequence of Serine/threonine-protein kinase NIM1 (Homo sapiens) (Q8IY84 whole entry, the tested form may be a part): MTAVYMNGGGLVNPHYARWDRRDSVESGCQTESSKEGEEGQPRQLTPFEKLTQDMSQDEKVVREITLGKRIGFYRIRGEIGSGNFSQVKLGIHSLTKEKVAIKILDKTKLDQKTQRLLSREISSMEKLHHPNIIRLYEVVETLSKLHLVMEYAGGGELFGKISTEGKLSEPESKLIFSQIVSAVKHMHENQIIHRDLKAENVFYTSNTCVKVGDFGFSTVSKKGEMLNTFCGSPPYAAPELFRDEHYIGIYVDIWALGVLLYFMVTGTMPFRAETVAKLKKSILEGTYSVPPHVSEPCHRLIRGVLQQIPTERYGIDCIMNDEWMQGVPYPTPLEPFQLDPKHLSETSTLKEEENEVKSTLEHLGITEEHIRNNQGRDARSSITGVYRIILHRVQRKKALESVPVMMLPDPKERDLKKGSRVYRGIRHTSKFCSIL
Sequence of Ephrin type-A receptor 1 (Homo sapiens) (P21709 whole entry): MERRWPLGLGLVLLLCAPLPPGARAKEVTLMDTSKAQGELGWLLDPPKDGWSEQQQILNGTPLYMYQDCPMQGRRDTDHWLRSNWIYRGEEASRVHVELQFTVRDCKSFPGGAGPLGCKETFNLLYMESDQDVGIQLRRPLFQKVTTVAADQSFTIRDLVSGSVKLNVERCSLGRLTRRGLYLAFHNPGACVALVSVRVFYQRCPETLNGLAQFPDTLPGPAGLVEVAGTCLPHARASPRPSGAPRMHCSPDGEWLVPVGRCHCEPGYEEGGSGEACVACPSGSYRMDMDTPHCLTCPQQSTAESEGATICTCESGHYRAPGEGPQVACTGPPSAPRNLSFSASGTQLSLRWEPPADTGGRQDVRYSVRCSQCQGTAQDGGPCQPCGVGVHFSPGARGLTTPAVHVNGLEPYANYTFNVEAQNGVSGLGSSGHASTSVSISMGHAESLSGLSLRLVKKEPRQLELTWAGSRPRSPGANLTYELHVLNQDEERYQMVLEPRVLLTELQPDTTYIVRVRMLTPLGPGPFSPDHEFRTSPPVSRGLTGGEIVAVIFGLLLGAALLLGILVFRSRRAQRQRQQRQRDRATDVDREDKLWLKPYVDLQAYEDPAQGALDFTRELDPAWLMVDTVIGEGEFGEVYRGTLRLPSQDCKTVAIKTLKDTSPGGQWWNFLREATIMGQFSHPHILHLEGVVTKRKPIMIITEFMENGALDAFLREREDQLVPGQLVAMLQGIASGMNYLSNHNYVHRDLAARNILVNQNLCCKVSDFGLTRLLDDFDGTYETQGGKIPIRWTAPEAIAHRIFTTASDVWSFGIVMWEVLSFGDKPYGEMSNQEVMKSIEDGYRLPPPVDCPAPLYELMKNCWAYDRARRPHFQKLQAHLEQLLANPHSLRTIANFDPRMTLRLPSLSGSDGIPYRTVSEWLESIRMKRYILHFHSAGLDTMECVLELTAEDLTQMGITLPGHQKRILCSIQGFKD
Sequence of Death-associated protein kinase 2 (Homo sapiens) (Q9UIK4 whole entry, looked up): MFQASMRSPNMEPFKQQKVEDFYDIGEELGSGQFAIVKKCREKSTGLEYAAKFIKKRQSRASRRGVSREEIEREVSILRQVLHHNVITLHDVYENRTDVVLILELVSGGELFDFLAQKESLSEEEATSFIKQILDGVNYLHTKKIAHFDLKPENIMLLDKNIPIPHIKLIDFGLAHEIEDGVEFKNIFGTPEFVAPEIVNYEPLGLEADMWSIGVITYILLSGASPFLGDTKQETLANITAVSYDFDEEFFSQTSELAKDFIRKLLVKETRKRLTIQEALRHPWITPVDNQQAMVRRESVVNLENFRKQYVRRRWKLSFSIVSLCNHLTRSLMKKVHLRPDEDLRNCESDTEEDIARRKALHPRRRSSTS
Sequence of Serine/threonine-protein kinase pim-2 (Homo sapiens) (Q9P1W9 whole entry, looked up): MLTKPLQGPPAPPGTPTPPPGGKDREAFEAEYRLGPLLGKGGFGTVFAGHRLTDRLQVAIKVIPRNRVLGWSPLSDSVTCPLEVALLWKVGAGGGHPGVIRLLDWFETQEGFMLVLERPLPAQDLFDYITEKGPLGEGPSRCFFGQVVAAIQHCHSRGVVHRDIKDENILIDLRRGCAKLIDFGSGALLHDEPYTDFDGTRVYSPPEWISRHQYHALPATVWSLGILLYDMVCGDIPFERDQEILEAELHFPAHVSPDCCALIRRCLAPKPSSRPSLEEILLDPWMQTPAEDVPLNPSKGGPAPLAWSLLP
Sequence of Receptor tyrosine-protein kinase erbB-2 (Homo sapiens), P04626 [G778D] (P04626 whole entry G778D): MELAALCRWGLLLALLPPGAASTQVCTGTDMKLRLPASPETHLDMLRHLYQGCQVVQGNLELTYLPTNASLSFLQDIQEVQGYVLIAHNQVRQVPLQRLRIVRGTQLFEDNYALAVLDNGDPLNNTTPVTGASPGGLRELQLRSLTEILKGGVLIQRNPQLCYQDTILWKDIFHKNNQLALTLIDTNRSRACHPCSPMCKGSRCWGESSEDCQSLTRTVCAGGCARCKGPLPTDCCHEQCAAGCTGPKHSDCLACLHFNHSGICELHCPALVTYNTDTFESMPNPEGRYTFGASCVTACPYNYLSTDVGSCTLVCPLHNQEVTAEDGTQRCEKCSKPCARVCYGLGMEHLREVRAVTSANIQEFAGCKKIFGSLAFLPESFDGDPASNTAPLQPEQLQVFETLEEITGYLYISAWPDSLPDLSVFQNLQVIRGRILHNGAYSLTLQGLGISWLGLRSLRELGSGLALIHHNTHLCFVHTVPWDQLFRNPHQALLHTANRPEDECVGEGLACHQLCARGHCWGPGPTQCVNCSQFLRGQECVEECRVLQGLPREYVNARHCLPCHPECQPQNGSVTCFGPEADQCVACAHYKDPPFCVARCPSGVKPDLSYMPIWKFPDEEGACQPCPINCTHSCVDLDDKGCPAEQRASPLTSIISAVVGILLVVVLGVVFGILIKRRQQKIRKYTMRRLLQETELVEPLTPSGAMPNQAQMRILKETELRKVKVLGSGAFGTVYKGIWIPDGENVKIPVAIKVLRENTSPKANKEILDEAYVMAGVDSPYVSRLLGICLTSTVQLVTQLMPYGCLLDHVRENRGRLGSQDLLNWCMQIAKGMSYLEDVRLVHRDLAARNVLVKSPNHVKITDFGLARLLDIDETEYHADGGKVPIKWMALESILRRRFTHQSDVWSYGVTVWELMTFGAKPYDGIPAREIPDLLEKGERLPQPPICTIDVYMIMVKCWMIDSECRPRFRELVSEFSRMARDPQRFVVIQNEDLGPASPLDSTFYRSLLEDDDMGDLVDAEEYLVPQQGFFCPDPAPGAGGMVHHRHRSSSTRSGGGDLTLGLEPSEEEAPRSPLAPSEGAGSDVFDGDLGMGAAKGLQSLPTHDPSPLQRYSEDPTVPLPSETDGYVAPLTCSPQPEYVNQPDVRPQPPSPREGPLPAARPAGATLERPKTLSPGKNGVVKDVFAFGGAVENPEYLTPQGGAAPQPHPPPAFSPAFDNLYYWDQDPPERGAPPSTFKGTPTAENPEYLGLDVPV
Sequence of CDC7/Cyclin B1 (Homo sapiens) (O00311 whole entry, looked up): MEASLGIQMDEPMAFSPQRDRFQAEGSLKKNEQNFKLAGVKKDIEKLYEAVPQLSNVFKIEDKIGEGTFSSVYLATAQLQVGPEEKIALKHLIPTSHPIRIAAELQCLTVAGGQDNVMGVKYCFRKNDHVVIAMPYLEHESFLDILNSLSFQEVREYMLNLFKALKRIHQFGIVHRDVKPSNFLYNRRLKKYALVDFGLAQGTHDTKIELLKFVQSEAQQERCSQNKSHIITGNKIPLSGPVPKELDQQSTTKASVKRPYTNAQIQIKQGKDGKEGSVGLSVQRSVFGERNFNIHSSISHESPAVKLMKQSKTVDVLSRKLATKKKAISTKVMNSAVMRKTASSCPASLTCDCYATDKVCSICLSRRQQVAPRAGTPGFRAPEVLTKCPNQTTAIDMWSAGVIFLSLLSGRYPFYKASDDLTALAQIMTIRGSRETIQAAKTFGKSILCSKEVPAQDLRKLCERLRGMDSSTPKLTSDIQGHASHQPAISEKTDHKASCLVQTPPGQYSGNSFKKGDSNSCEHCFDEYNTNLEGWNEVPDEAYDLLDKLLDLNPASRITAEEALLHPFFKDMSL
Sequence of CDC7/Cyclin B1 (Homo sapiens) (P14635 whole entry, looked up): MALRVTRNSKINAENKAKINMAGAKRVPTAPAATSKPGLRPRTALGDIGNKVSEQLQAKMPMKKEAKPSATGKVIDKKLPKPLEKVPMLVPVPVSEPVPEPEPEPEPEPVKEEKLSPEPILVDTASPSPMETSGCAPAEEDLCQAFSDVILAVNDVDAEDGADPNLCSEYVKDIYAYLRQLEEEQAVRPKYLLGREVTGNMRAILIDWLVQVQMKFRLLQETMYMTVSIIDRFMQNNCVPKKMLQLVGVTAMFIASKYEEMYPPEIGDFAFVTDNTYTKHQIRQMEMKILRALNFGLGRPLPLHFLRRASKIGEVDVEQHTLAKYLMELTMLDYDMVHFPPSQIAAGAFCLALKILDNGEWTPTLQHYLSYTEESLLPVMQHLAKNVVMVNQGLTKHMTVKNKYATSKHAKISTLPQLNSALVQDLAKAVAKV

CN1C[C@H](Nc2nc3cc[nH]c3c(=O)n2C)C[C@H](c2ccc3c(c2)OCCO3)C1
inactive: inhibition [1] | inhibition [2] | inhibition [3] | inhibition [4] | inhibition [5] | inhibition [6] | inhibition [7] | inhibition [8] | inhibition (Mus musculus) | inhibition [9] | inhibition [10] | inhibition [11] | inhibition [12] | inhibition [13] | inhibition [14] | inhibition [15] | inhibition [16] | inhibition [17] | inhibition [18] | inhibition [19] | inhibition [20] | inhibition [21] | Activity [22] | inhibition [23]

From ChEMBL document CHEMBL4350961, “Discovery of Pyrrolo[3,2- d]pyrimidin-4-one Derivatives as a New Class of Potent and Cell-Active Inhibitors of P300/CBP-Associated Factor Bromodomain” (J Med Chem, 2019)
